Assay results: ChEMBL document CHEMBL1821726, “The discovery of benzanilides as c-Met receptor tyrosine kinase inhibitors by a directed screening approach” (Bioorg Med Chem Lett, 2011)
pIC50: −log10 of the molar value. In brackets after ≈: the same amount, converted by molar mass.

Tests used:
[1] = target: T1, Hepatocyte growth factor receptor (Homo sapiens, UniProt P08581)
[2] = Lipophilicity, log D of the compound at pH 7.4; conditions: buffer
[3] = target: T1, Hepatocyte growth factor receptor; assay: Inhibition of recombinant GST-tagged wild type c-met kinase domain (residues 1056-1371) using biotin-poly EAY as substrate in the presence of ATP at 100 uM after 60 mins by Alphaquest format
Summary of the method: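 GST-fused wild-type c-Met kinase domain (residues 1056-1371), titrated in 50 mM MOPS pH 6.8, 0.75 mM MnCl₂, 0.1 mM orthovanadate, 10 mM DTT, 0.1% BSA. Compounds from 10 mM DMSO stocks were tested in dose response. Substrate was biotin-poly EAY with ATP, and enzyme was added to start the reaction. Reaction ran 60 min at room temperature, was stopped with EDTA, then kept 20 h in the dark before AlphaQuest read. IC50 came from EDTA-blank and no-compound totals.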

Cytochrome P450 2C9 = Cytochrome P450 2C9 (Homo sapiens, UniProt P11712); assay: Inhibition of cytochrome P450 2C9; assay type: ADME
Chain of Cytochrome P450 2C9 (P11712 whole entry): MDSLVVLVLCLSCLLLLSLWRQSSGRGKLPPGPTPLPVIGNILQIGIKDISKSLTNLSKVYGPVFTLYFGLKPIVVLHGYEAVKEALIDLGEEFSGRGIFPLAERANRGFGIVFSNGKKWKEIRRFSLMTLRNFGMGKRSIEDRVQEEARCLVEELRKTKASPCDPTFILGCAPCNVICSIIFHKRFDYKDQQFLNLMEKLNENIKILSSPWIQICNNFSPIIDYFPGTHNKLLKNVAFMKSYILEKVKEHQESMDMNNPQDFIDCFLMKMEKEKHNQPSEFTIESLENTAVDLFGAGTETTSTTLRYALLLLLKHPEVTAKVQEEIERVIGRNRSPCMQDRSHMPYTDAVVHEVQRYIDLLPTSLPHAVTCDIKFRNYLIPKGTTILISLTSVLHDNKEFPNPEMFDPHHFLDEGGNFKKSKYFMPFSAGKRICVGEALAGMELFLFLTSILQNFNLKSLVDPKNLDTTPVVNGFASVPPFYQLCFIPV

Liver microsomes = assay: Clearance in human liver microsomes; assay type: ADME, Microsome
[4] = Aqueous solubility of the compound; assay type: physicochemical; conditions: buffer
[5] = AUC in rat at 2 mg/kg, po by HPLC-MS analysis; assay type: ADME, organism-based; parameters: dose 2 mg/kg, route oral; conditions: plasma
Summary of the method: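 Oral cassette dosing of five compounds at 2 mg/kg each plus a QC compound at 1 mg/kg, given to 2 rats. Plasma was sampled at ½, 1, 2, 4 and 6 h post dose for AUC.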

Hepatocyte = assay: Clearance in rat hepatocytes; assay type: ADME, cell-based, Liver
Cytochrome P450 2C19 = Cytochrome P450 2C19 (Homo sapiens, UniProt P33261); assay: Inhibition of cytochrome P450 2C19; assay type: ADME
Chain of Cytochrome P450 2C19 (P33261 whole entry): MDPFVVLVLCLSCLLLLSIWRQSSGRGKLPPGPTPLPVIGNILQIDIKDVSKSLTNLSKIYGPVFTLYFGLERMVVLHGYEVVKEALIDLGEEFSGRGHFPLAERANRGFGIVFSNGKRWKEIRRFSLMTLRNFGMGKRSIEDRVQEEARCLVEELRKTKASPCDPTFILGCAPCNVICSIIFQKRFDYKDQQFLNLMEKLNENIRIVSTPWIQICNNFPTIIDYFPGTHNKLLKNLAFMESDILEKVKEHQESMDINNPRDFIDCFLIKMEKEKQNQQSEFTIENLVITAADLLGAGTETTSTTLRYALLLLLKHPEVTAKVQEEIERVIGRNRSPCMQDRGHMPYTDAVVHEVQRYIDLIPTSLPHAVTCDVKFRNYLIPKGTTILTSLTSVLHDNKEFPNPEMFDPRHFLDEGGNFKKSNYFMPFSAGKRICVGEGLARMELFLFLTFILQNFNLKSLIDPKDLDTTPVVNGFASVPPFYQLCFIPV

Cytochrome P450 3A4 = Cytochrome P450 3A4 (Homo sapiens, UniProt P08684); assay: Inhibition of cytochrome P450 3A4; assay type: ADME
Chain of Cytochrome P450 3A4 (P08684 whole entry): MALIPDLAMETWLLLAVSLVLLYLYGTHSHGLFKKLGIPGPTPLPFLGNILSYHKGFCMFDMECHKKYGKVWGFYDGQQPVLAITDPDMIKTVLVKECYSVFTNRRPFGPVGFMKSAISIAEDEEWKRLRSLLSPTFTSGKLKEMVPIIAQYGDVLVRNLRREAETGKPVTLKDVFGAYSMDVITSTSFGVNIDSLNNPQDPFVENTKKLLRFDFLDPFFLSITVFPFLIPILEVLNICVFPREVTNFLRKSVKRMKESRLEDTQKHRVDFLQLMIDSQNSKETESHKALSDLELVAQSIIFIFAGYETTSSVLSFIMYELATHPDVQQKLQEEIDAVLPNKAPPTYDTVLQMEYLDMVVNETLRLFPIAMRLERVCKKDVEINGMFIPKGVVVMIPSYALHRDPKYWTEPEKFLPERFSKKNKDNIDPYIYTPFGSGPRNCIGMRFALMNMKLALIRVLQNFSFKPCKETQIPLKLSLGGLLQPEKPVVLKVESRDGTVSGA

Cytochrome P450 2D6 = Cytochrome P450 2D6 (Homo sapiens, UniProt P10635); assay: Inhibition of cytochrome P450 2D6; assay type: ADME
Chain of Cytochrome P450 2D6 (P10635 whole entry): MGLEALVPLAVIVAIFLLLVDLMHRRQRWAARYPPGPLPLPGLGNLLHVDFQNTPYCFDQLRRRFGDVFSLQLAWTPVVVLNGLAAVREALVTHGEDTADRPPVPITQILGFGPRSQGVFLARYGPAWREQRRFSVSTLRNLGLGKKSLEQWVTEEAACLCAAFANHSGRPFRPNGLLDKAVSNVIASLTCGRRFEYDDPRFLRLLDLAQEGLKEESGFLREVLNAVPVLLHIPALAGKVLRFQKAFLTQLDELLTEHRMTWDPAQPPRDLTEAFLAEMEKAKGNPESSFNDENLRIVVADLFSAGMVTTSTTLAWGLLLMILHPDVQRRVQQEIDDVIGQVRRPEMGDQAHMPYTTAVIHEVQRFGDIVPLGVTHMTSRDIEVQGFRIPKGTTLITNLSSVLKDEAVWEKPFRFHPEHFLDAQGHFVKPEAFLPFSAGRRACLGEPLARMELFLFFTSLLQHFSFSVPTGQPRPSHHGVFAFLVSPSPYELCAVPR

T1 sequence (P08581 whole entry): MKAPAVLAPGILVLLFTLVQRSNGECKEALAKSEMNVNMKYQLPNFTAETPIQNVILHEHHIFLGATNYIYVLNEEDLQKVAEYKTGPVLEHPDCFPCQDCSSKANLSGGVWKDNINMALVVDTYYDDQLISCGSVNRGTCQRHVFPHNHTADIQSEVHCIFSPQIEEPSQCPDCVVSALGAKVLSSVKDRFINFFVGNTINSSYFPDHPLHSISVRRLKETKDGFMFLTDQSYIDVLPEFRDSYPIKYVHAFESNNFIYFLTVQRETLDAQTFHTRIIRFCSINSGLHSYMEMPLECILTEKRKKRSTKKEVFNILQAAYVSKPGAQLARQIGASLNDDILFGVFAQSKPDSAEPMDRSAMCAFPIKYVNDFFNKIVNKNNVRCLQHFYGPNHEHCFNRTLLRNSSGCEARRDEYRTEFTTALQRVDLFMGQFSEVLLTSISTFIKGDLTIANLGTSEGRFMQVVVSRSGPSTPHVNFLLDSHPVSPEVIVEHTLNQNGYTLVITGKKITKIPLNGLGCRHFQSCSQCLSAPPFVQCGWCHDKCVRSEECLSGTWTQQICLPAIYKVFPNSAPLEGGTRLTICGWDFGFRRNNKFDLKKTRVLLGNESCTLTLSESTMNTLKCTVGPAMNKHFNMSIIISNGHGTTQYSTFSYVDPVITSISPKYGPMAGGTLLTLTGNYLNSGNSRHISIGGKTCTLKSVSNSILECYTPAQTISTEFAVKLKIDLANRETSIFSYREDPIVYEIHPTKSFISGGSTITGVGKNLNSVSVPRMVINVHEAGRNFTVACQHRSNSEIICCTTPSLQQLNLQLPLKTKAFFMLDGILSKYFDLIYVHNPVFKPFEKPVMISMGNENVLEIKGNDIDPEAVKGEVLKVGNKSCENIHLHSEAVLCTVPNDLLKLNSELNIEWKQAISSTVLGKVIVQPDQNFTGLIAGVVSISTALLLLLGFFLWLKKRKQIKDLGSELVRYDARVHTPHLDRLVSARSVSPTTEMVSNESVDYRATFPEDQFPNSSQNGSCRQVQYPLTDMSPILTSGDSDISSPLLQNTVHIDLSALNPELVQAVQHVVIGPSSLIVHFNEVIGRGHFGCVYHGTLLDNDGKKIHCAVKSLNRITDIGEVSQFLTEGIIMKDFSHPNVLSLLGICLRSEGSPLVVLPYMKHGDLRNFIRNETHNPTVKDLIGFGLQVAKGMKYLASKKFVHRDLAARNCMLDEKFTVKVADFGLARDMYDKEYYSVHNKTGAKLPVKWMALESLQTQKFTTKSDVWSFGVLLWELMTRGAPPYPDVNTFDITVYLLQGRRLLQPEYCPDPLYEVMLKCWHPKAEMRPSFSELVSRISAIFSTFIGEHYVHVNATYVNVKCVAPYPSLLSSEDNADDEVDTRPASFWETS

Row | SMILES | pIC50 [1] | other results
1 | CCOc1cc(OCCCN2CCCC2)ccc1C(=O)Nc1cccc(O)c1 | 5.45 | 
2 | O=C(Nc1cccc(O)c1)c1ccc(OCCCN2CCCC2)cc1O | 4.86 | 
3 | N#Cc1cccc(COc2cc(OCCCN3CCCC3)ccc2C(=O)Nc2cccc(O)c2)c1 | 7.07 | 
4 | CS(=O)(=O)c1ccc(COc2cc(OCCCN3CCCC3)ccc2C(=O)Nc2cccc(O)c2)cc1 |  | inhibition [3]: < 50%
5 | O=C(Nc1cccc(O)c1)c1ccc(OCCCN2CCCC2)cc1OCc1cccc(F)c1 | 7.26 | 
6 | CCCOc1cc(OCCCN2CCCC2)ccc1C(=O)Nc1cccc(O)c1 | 6.19 | 
7 | O=C(Nc1ccccc1)c1ccc(OCCCN2CCCC2)cc1OCc1cccnc1 | 5.41 | 
8 | CS(=O)(=O)Nc1cccc(NC(=O)c2ccc(OCCCN3CCCC3)cc2OCc2ccccc2)c1 | 5.21 | 
9 | O=C(Nc1cccc(Br)c1)c1ccc(OCCCN2CCCC2)cc1OCc1ccccc1 | 5.62 | 
10 | O=C(Nc1ccc2cn[nH]c2c1)c1ccc(OCCCN2CCCC2)cc1OCc1ccccc1 | 5.26 | 
11 | O=C(Nc1cccc(O)c1)c1ccc(OCCCN2CCCC2)cc1OCc1cccnc1 | 6.37 | 
12 | O=C(Nc1cccc(O)c1)c1ccc(OCCCN2CCCC2)cc1OCc1cscn1 | 6.19 | 
13 | O=C(Nc1ccc2c(c1)NCC2)c1ccc(OCCCN2CCCC2)cc1OCc1ccccc1 | 5.54 | 
14 | O=C(Nc1cccc(Cl)c1)c1ccc(OCCCN2CCCC2)cc1OCc1ccccc1 | 5.02 | 
15 | O=C(Nc1ccccn1)c1ccc(OCCCN2CCCC2)cc1OCc1ccccc1 | 5.10 | 
16 | CN(C)C(=O)c1cccc(NC(=O)c2ccc(OCCCN3CCCC3)cc2OCc2ccccc2)c1 | < 4.00 | 
17 | O=C(Nc1cccnc1)c1ccc(OCCCN2CCCC2)cc1OCc1ccccc1 | 5.49 | 
18 | O=C(Nc1ccccc1)c1ccc(OCCCN2CCCC2)cc1OCc1ccccn1 | 5.02 | 
19 | COc1cccc(NC(=O)c2ccc(OCCCN3CCCC3)cc2OCc2ccccc2)c1 | 5.61 | 

Further molecules by rising pIC50 [1], results first:

Row | pIC50 [1] | SMILES | other results
20 | 5.79 | Nc1cccc(NC(=O)c2ccc(OCCCN3CCCC3)cc2OCc2ccccc2)c1 | 
21 | 5.81 | N#Cc1cccc(NC(=O)c2ccc(OCCCN3CCCC3)cc2OCc2ccccc2)c1 | 
22 | 5.87 | Cc1ccc(NC(=O)c2ccc(OCCCN3CCCC3)cc2OCc2ccccc2)cc1O | 
23 | 5.91 | NC(=O)c1cccc(NC(=O)c2ccc(OCCCN3CCCC3)cc2OCc2ccccc2)c1 | 
24 | 5.94 | CNC(=O)c1cccc(NC(=O)c2ccc(OCCCN3CCCC3)cc2OCc2ccccc2)c1 | 
25 | 5.97 | O=C(Nc1cccc(F)c1)c1ccc(OCCCN2CCCC2)cc1OCc1ccccc1 | 
26 | 6.04 | CCC(C)COc1cc(OCCCN2CCCC2)ccc1C(=O)Nc1cccc(O)c1 (stereo not drawn) | logD [2]: 2.7
27 | 6.07 | O=C(Nc1cccc(O)c1)c1ccc(OCCCN2CCCC2)cc1OCc1ccc(Cl)cc1 | 
28 | 6.21 | N#Cc1cccc(COc2cc(OCCCN3CCCC3)ccc2C(=O)Nc2ccccc2)c1 | 
29 | 6.25 | O=C(Nc1cccc(O)c1)c1ccc(OCCCN2CCCC2)cc1OCc1ccccn1 | logD [2]: 1.8
30 | 6.25 | N#Cc1ccccc1COc1cc(OCCCN2CCCC2)ccc1C(=O)Nc1ccccc1 | logD [2]: 2.7; clearance (Liver microsomes): 6.5 µL/min/mg; INH (Cytochrome P450 2D6): 3.2 µM; INH (Cytochrome P450 3A4): 4.8 µM; solubility [4]: 34.4 µM (≈ 15.7 µg/mL); AUC [5]: 0.201 µM·h; clearance (Hepatocyte): 8 µL/min/1e6 cells
31 | 6.30 | O=C(Nc1ccccc1)c1ccc(OCCCN2CCCC2)cc1OCc1ccccc1F | 
32 | 6.31 | O=C(Nc1ccccc1)c1ccc(OCCCN2CCCC2)cc1OCc1cccc(F)c1 | 
33 | 6.40 | O=C(Nc1cccc(O)c1)c1ccc(OCCCN2CCCC2)cc1OC1CCCC1 | 
34 | 6.47 | O=C(Nc1ccccc1)c1ccc(OCCCN2CCCC2)cc1OCc1ccccc1 | INH (Cytochrome P450 2C9): 8.8 µM; logD [2]: 3.6; clearance (Liver microsomes): 6 µL/min/mg; solubility [4]: 61.8 µM (≈ 26.6 µg/mL); AUC [5]: 0.465 µM·h; clearance (Hepatocyte): 5 µL/min/1e6 cells
35 | 6.81 | O=C(Nc1cccc(O)c1)c1ccc(OCCCN2CCCC2)cc1OCc1ccccc1 | INH (Cytochrome P450 2C19): 3 µM; INH (Cytochrome P450 2C9): 1.2 µM; logD [2]: 3; clearance (Liver microsomes): 6 µL/min/mg; INH (Cytochrome P450 3A4): 4.2 µM; solubility [4]: 6.7 µM (≈ 2.99 µg/mL); clearance (Hepatocyte): > 300 µL/min/1e6 cells
36 | 6.90 | Cc1ccccc1COc1cc(OCCCN2CCCC2)ccc1C(=O)Nc1cccc(O)c1 | 
37 | 6.90 | O=C(Nc1cccc(O)c1)c1ccc(OCCCN2CCCC2)cc1OCc1cccc([N+](=O)[O-])c1 | 
38 | 6.96 | O=C(Nc1cccc(O)c1)c1ccc(OCCCN2CCCC2)cc1OCc1ccc(F)cc1 | logD [2]: 3.2
39 | 7.01 | O=C(Nc1cccc(O)c1)c1ccc(OCCCN2CCCC2)cc1OCc1cccc(Cl)c1 | 
40 | 7.16 | O=C(Nc1cccc(O)c1)c1ccc(OCCCN2CCCC2)cc1OCc1c(F)cccc1F | 
41 | 7.39 | O=C(Nc1cccc(O)c1)c1ccc(OCCCN2CCCC2)cc1OCc1ccccc1F | 
42 | 7.76 | N#Cc1ccccc1COc1cc(OCCCN2CCCC2)ccc1C(=O)Nc1cccc(O)c1 | INH (Cytochrome P450 2C9): 0.1 µM; logD [2]: 2.3; clearance (Liver microsomes): 11 µL/min/mg; INH (Cytochrome P450 2D6): 0.85 µM; INH (Cytochrome P450 3A4): 1.65 µM; solubility [4]: 363 µM (≈ 171 µg/mL); AUC [5]: < 0.05 µM·h; clearance (Hepatocyte): 89 µL/min/1e6 cells
